An excerpt weighted towards active compounds, which were near 2.8% of everything screened.
sdo1 growth – restores growth of sdo1-depleted yeast; S. cerevisiae sdo1-depleted JHY4D growth rescue, OD600 30 h; stronger effect = higher value; pdr5 snq2 efflux-pump mutant strain; z-score at 10 µM; hit rate 0.21% among 140,000; AID 817;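 active = z-score above 3 at both the 24 hr and the 30 hr optical density reads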;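 also: z-score against mean and SD of all compound wells on the same plate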
HCT116 bCat-KO – beta-catenin-lacking colon tumor cell growth suppression; HCT116 beta-catenin knockout viability, CellTiter-Glo, 60 h; stronger effect = lower value; viability, % at 10 µM; hit rate 1.5% among 140,000;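 active = viability at or under a set limit, the compound median less 4 SD, cut at about 6% in these data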;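 also: 0% = Hyamine 1622 control at 20 µM and 100% = untreated cell control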
Yeast lifespan up – yeast lifespan extension; S. cerevisiae growth with nicotinamide, OD615; deaD strain in restrictive glucose medium; inhibition of the nicotinamide effect, % at 10 µM; hit rate 0.68% among 130,000; AID 775;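 active = inhibition above a set limit, placed 3 SD over the median of all compounds, cut at about 26% in these data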;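 also: 0% = nicotinamide-treated wells and 100% = cells grown without nicotinamide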
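assay system = DeaD-strain S. cerevisiae | buffer or medium = restrictive glucose medium | reagent = 1.5 mM nicotinamide | compound = 10 µM single point, 0.25% DMSO | incubation = 48 h compound exposure at 30 °C, humidified | signal = OD615 measurement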
Yeast growth inh – yeast BB579 growth reduction in restrictive medium. S. cerevisiae BB579 growth, OD615, 48 h. inhibition, % at 10 µM. hit rate 0.51% among 140,000. AID 804;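 active = inhibition above a set limit, 3 SD over the mean compound inhibition, cut at about 44% in these data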
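Material: Saccharomyces cerevisiae DeaD strain BB579, replicative lifespan model yeast; buffer or medium: CSMM-D restrictive synthetic medium containing dextrose (glucose); compound: 10 µM single dose, DMSO 0.25%; timing: 48 h compound exposure at 30 °C after 4 h preincubation; signal: turbidity as optical density at 615 nm; benchmarks: positive control amphotericin B 10 µg/mL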
HCT116 PTEN-null – growth suppressors of cells with PTEN tumor suppressor deletion. hit rate 1.2% among 140,000. HCT116 PTEN-null viability, CellTiter-Glo, 60 h; stronger effect = lower value. viability, % at 10 µM;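 active = viability at or below a set limit, 4 SD under the median of all tested compounds, cut at about 3.7% in these data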;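 also: PTEN knockout HCT116 line with beta catenin targeted HCT116 as companion control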
Numbers without * were called inactive; / = no result given.

SMILES | sdo1 growth | HCT116 bCat-KO | Yeast lifespan up | Yeast growth inh | HCT116 PTEN-null
Cc1ccc(-c2cc(C(F)F)n3ncc(C(=O)N4CCN(c5cccc(C)c5C)CC4)c3n2)cc1 | -1.4 | 3.2* | -5 | -36 | 8
CC(C)CCn1cnc2c(c1=O)c1nc3ccccc3nc1n2Cc1ccc2c(c1)OCO2 | -0.66 | 79 | -4 | -22 | 80
Cc1ccc(C(=O)/C=C/c2ccc3c(c2)OCO3)o1 | -2.2 | 7 | -8 | -35 | 10
Cc1cc2sc(C(=O)O)c(C)c2s1 | 0.46 | 103 | / | 58* | 106
Cc1ccc(S(=O)(=O)c2ccc(C)cc2)cc1 | -0.86 | 97 | 58* | -17 | /
COc1ccc(NS(=O)(=O)c2ccc(NC(=O)c3cnn4c(C(F)F)cc(-c5ccc(C)cc5)nc34)cc2)cc1 | 0.05 | 72 | 8 | -92 | 79
COC(=O)C[N+](C)(C)CC#Cc1ccccc1 | 0.55 | 110 | 0 | -1 | 106
CCOC(=O)C1Cc2cc3c(cc2C1=O)CC(C(=O)OCC)C3=O (stereo not drawn) | -1.3 | 95 | 51* | -10 | 92
Cn1cccc1C(=O)Nc1nc(-c2ccccn2)cs1 | -2 | 10 | -20 | 46* | 7
Cc1cc(C)nc(SC2=CS(=O)(=O)c3ccccc32)n1 | -0.19 | 2.0* | -9 | -7 | 1.8*
C/C(=N\NC(=O)C(C)n1nc(C)c([N+](=O)[O-])c1C)c1ccccc1O (stereo not drawn) | 1 | 6.1* | -3 | 8 | 4
Oc1ccc(Cl)cc1-c1cc(-c2ccccc2Cl)[nH]n1 | -1.6 | 28 | / | -74 | 34
CCOC(=O)C(=NC(C)CC)NNc1ccc(Br)cc1 (stereo not drawn) | -1.9 | 94 | -7 | 93* | 88
CC(C)N1C/C(=C/c2cccnc2)C(=O)/C(=C/c2cccnc2)C1 | -1.7 | 52 | 41* | -56 | 58
CC(C)n1nc(C(=O)Oc2ccc(Cl)cc2)c2ccccc2c1=O | -0.68 | 88 | 29* | -32 | 94
COCCCNc1c2c3c(cccc3[nH]c1=O)C(=O)c1ccccc1-2 | -0.45 | 39 | 35* | 0 | 30
O=[N+]([O-])c1ccc(Cl)c(S(=O)(=O)N2CCCCCC2)c1 | 0.26 | 60 | 5 | 57* | 70
Cc1cc(C)cc(NC(=O)CN2CCN(CCN=CC3=C(O)CC(C)(C)CC3=O)CC2)c1 | 0.25 | 73 | / | -26 | 84
Cn1c(=O)c(=O)n(C)c2cc(S(=O)(=O)N3CCCCC3)ccc21 | 0.27 | 95 | -14 | -14 | 94
Cc1ccc(N2CCN(CC(=O)Nc3c(C(=O)C4CC4)oc4ccccc34)CC2)cc1 | -1.4 | 91 | -5 | 14 | 87
CCOC(=O)C(C)Oc1ccc(C2NC(=O)NC(C)=C2C(=O)Nc2ccccc2C)cc1 (stereo not drawn) | 0.61 | 95 | -8 | 3 | 106
O=c1cc(CSc2ccc(S(=O)(=O)N3CCCCC3)cn2)nc2sccn12 | 0.14 | 80 | -12 | 19 | 85
CC12CCC(C(=O)N(NC(=O)c3ccc(O)cc3)C1=O)C2(C)C (stereo not drawn) | 0.65 | 94 | -5 | -11 | 90
CCCn1c(CC)nc([N+](=O)[O-])c1S(=O)(=O)c1ccccc1 | 0.82 | 1.4* | -12 | -21 | 1.2*
CCn1cc(C(=O)O)c(=O)c2cc(F)c(N3CCN(S(=O)(=O)c4ccc(NC(=O)OC)cc4)CC3)cc21 | -1.1 | 15 | 0 | -16 | 19
SMILES | sdo1 growth | HCT116 bCat-KO | Yeast lifespan up | Yeast growth inh | HCT116 PTEN-null
Cc1ccc(NN2C(=O)C=CC2=O)cc1 | 2.1 | 94 | 2 | -25 | 76
O=Cc1cn(-c2ccc(F)cc2)c2ccccc12 | 0.77 | 94 | -2 | -26 | 94
CC(=O)NC1C(=O)N=C(SCC(=O)NC2CCCCC2)NC1=O (stereo not drawn) | -0.29 | 89 | -3 | 48* | 92
Cc1ccc(Cn2c(CN3CCOCC3)nc3c2c(=O)n(C)c(=O)n3C)cc1 | -0.4 | 87 | -2 | -11 | 99
O=C(N/N=C1\CCCc2ccccc21)c1ccccc1[N+](=O)[O-] | -0.32 | 94 | / | -30 | 99
CC(C)N1C(=O)CC2(CC[N+](C)(CCOC(=O)C(c3ccccc3)c3ccccc3)CC2)C1=O (stereo not drawn) | 1.2 | 99 | -6 | -12 | 103
Cc1cc(C)nc(SCc2cc(=O)c(OC(=O)c3ccc(Br)o3)co2)n1 | -0.05 | 84 | 49* | -42 | 93
C=C(C)COc1ccc(-c2[nH]ncc2-c2ccccc2)c(O)c1 | -2 | 73 | -17 | 88* | 63
CCCC(=O)NC(c1ccc2c(c1)OCO2)c1cc(Cl)c2cccnc2c1O (stereo not drawn) | -0.79 | 4.1* | -5 | -22 | 5
O=C(NCC1CCCO1)c1ccc(CS(=O)(=O)Cc2ccc(F)cc2)o1 (stereo not drawn) | 0.34 | 101 | -10 | -31 | 103
CC1CC(C)CN(C(=O)c2cccc(S(=O)(=O)Nc3cc(C(F)(F)F)ccc3Cl)c2)C1 (stereo not drawn) | -1 | 86 | 32* | -22 | 92
C=CCSc1nc2sc(-c3ccccc3)cc2c(=O)n1N | -0.75 | 97 | -5 | -38 | 108
CCN(Cc1ccccc1)c1ccc(/C=N/N=C(N)N)cc1 | -2 | 1.4* | -4 | 7 | 1.7*
CC1C/C(=C/c2cccn2C)C(=O)/C(=C/c2cccn2C)C1 (stereo not drawn) | -1.4 | 3.8* | -28 | 10 | 11
COc1ccc(CCNC(=O)c2cccnc2)cc1 | 0.08 | 106 | -12 | -54 | 112
CC1=CC(=O)C=C(C)C1=NOS(=O)(=O)c1ccccc1 | -2 | 1.6* | -28 | 100* | 2.7*
O=C(CCS(=O)(=O)Cc1ccccc1)NCC1CCCO1 (stereo not drawn) | -0.16 | 97 | -8 | -60 | 110
Oc1cccc(C=NCc2ccccc2)c1 | -0.15 | 92 | -3 | -38 | 92
O=C1C=CCC(/C=C/c2ccccc2)O1 (stereo not drawn) | -0.31 | 4.3* | 41* | -60 | 4
COc1cccc(C(=O)Oc2cc3c4c(c2)C(C)=CC(C)(C)N4C(=O)C3=O)c1 | -1.9 | 7 | 13 | -42 | 13
CCN1C(=O)S/C(=C/c2ccsc2)C1=O | 0.46 | 98 | -9 | -41 | 111
Cc1ccc2c(c1)c1c3n2CCN=C3CCC1 | -0.24 | 94 | -4 | -31 | 85
Cc1cc(NS(=O)(=O)c2ccc(CC(C)C)cc2)no1 | -0.45 | 92 | 50* | -39 | 90
COc1cccc(/C=N/Nc2ncnc(Cl)c2N)c1O | -0.73 | 6 | 2 | 12 | 3.1*
CN(C)c1ccc(/C=C(/C(=O)c2ccc(Cl)cc2Cl)n2cncn2)cc1 | -1.1 | 45 | 17 | 3 | 37
Cc1ccccc1Cn1nnc2c1C(=O)c1ccccc1C2=O | -1.4 | 60 | / | 3 | 57

Compound activity (PubChem)
